Laboratory results reported in ChEMBL document CHEMBL4261491, “Synthesis and synergistic antifungal effects of monoketone derivatives of curcumin against fluconazole-resistant Candida spp” (Medchemcomm, 2017).
Converted amounts (≈) assume the structure as drawn. The source made the active and inactive calls. The rule behind the calls is not given here.

What was measured:
Candida tropicalis [1] = assay: Antifungal activity against fluconazole-resistant Candida tropicalis clinical isolate 087 assessed as fungal growth inhibition at 0.5 ug/ml after 48 hrs; format: functional, organism-based
How it was run: (§1)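 C. tropicalis 087 was grown in RPMI 1640 at 30 °C for 48 h with fluconazole (0.25, 0.5, 1 μg ml–1) or compound (64, 128 μg ml–1), alone or combined. OD630 was read every 8 h to build growth curves. Three independent experiments, means ± SD.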

Pichia kudriavzevii [2] = assay: Antifungal activity against fluconazole-resistant Candida krusei clinical isolate 2159 by broth microdilution method; format: functional
How it was run: (§2)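 Broth microdilution per CLSI/NCCLS M27-A2 against FLC-resistant clinical isolates. MIC80 read for each compound alone and with fluconazole at 8.0 μg ml–1. C. albicans ATCC 90028 served as quality control. Curcumin was the positive control.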

Candida tropicalis [3] = assay: Antifungal activity against fluconazole-resistant Candida tropicalis clinical isolate 087 by broth microdilution method; format: functional; how it was run: as §2
Candida albicans [4] = assay: Antifungal activity against fluconazole-resistant Candida albicans clinical isolate 103 by broth microdilution method; format: functional; how it was run: as §2
Candida tropicalis [5] = assay: Antifungal activity against fluconazole-resistant Candida tropicalis clinical isolate 087 assessed as fungus with permeabilized membrane at 2 ug/ml after 12 hrs by propidium iodide staining-based flow cytometry (reference value: 7.22%); format: functional
Candida tropicalis [6] = assay: Antifungal activity against fluconazole-resistant Candida tropicalis clinical isolate 087 at 1 ug/ml after 16 hrs by turbidity method; format: functional, organism-based
How it was run: (§3)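 C. tropicalis 087 at 10^4 CFU ml–1 in RPMI 1640 in glass tubes. Compound (0–128 μg ml–1) and fluconazole (0–2 μg ml–1) were added alone or in combination. Tubes were shaken at 200 rpm at 30 °C for 16 h, and turbidity was inspected visually and photographed.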

[7] = Cytotoxicity against HUVEC assessed as cell viability at 32 ug/ml after 24 hrs by MTT assay relative to control; format: cell-based; settings: human, HUVEC cells; read-out: Activity
How it was run: (§4)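 HUVECs grown in DMEM with 10% FCS and 100 μg ml–1 streptomycin, 5% CO2, 37 °C. Cells exposed to compounds at 16 and 32 μg ml–1 for 24 h, then incubated with MTT solution (5 mg ml–1) for 3 h. Optical density read at 570 nm. Viability expressed as percentage relative to drug-free control.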

Candida tropicalis [8] = assay: Antifungal activity against fluconazole-resistant Candida tropicalis clinical isolate 087 assessed as apoptosis at 128 ug/ml after 48 hrs; format: functional, organism-based
Candida tropicalis [9] = assay: Antifungal activity against fluconazole-resistant Candida tropicalis clinical isolate 087 in presence of 8 ug/ml fluconazole by broth microdilution method; format: functional; how it was run: as §2
Candida albicans [10] = assay: Antifungal activity against fluconazole-resistant Candida albicans clinical isolate 103 in presence of 8 ug/ml fluconazole by broth microdilution method; format: functional; how it was run: as §2
Candida tropicalis [11] = assay: Synergistic fungicidal activity against fluconazole-resistant Candida tropicalis clinical isolate 087 at 64 to 128 ug/ml after 48 hrs in presence of 1 ug/ml fluconazole; format: functional, organism-based; how it was run: as §1
Candida tropicalis [12] = assay: Antifungal activity against fluconazole-resistant Candida tropicalis clinical isolate 087 assessed as fungal growth inhibition at 64 ug/ml after 48 hrs; format: functional, organism-based; how it was run: as §1
Candida tropicalis [13] = assay: Fungicidal activity against fluconazole-resistant Candida tropicalis clinical isolate 087 at 128 ug/ml after 48 hrs; format: functional, organism-based; how it was run: as §1
Candida tropicalis [14] = assay: Synergistic antifungal activity against fluconazole-resistant Candida tropicalis clinical isolate 087 assessed as fungus with permeabilized membrane at 32 ug/ml after 12 hrs in presence of 2 ug/ml fluconazole by propidium iodide staining-based flow cytometry (reference value: 7.22%); format: functional
Candida tropicalis [15] = assay: Antifungal activity against fluconazole-resistant Candida tropicalis clinical isolate 087 at 64 ug/ml after 16 hrs by turbidity method; format: functional, organism-based; how it was run: as §3
Candida tropicalis [16] = assay: Synergistic antifungal activity against fluconazole-resistant Candida tropicalis clinical isolate 087 at 4 ug/ml after 16 hrs in presence of fluconazole by turbidity method; format: functional, organism-based; how it was run: as §3
[17] = Cytotoxicity against HUVEC assessed as cell viability at 16 ug/ml after 24 hrs by MTT assay relative to control; format: cell-based; settings: human, HUVEC cells; read-out: Activity; how it was run: as §4
Pichia kudriavzevii [18] = assay: Antifungal activity against fluconazole-resistant Candida krusei clinical isolate 2159 in presence of 8 ug/ml fluconazole by broth microdilution method; format: functional; how it was run: as §2
Candida tropicalis [19] = assay: Antifungal activity against fluconazole-resistant Candida tropicalis clinical isolate 087 assessed as fungus with permeabilized membrane at 32 ug/ml after 12 hrs by propidium iodide staining-based flow cytometry (reference value: 7.22%); format: functional

SMILES: OC(Cn1cncn1)(Cn1cncn1)c1ccc(F)cc1F [FLUCONAZOLE]
- growth inhibition (GI) (Candida tropicalis [1]): Active
- MIC80 (Pichia kudriavzevii [2]): 128 µg/mL (≈ 418 µM)
- MIC80 (Candida tropicalis [3]): 128 µg/mL (≈ 418 µM)
- MIC80 (Candida albicans [4]): 128 µg/mL (≈ 418 µM)
- Activity (Candida tropicalis [5]): 37.27%
- Activity (Candida tropicalis [6]): inactive

SMILES: O=C(/C=C/c1ccc(O)c(O)c1)/C=C/c1ccc(O)c(O)c1
- viability at 24 h, 32 ug/ml [7]: 75%
- Activity (Candida tropicalis [8]): Active
- MIC80 (Pichia kudriavzevii [2]): 64 µg/mL (≈ 215 µM)
- fractional inhibitory concentration index (FICI) (Candida tropicalis [9]): 0.125
- MIC80 (Candida tropicalis [9]; Candida tropicalis, isolate 087): 4 µg/mL
- fractional inhibitory concentration index (FICI) (Candida albicans [10]): 0.125
- MIC80 (Candida albicans [10]; Candida albicans, isolate 103): 4 µg/mL
- MIC80 (Candida tropicalis [3]): 64 µg/mL (≈ 215 µM)
- Activity (Candida tropicalis [11]): Active
- MIC80 (Candida albicans [4]): 64 µg/mL (≈ 215 µM)
- growth inhibition (GI) (Candida tropicalis [12]): Active
- Activity (Candida tropicalis [13]): Active
- Activity (Candida tropicalis [14]): 72.79%
- Activity (Candida tropicalis [15]): Active
- Activity (Candida tropicalis [16]): Active
- viability at 24 h, 16 ug/ml [17]: 91%
- fractional inhibitory concentration index (FICI) (Pichia kudriavzevii [18]): 0.188
- MIC80 (Pichia kudriavzevii [18]; Pichia kudriavzevii, isolate 2159): 8 µg/mL
- Activity (Candida tropicalis [19]): 20.92%
